Experimental data collected from several papers.
In brackets after ≈: the same amount, converted by molar mass.
Organism: Pseudomonas aeruginosa

SMILES | effect on | technique | strain | tested at | time | endpoint | result
CC(C)(C)OC(=O)N[C@H]1CCN(c2cc(C(=O)NCC(=O)O)ccc2NC(=O)c2cc(Br)c(Br)[nH]2)C1 | microbial growth | broth dilution | ATCC27853 | – | – | MIC | > 32 µg/mL
COc1cc(C#CC(=O)c2cccc(C)c2)ccc1O | microbial growth | absorbance | – | 10 µM | 24 h | activity vs control | 98%
Cc1ccccc1NC(=O)C=Cc1ccc(O)c(O)c1 | microbial growth | broth dilution | ATCC27853 | – | – | MIC | 8 µg/mL
Cc1[nH]c(C(=O)Nc2ccc(C(=O)NCC(=O)O)cc2N2CC[C@H](NC(=O)OC(C)(C)C)C2)c(Cl)c1Cl | microbial growth | broth dilution | ATCC27853 | – | – | MIC | > 32 µg/mL
CN[C@H](CC(C)C)C(=O)N[C@H]1C(=O)N[C@@H](CC(N)=O)C(=O)N[C@H]2C(=O)N[C@H]3C(=O)N[C@H](C(=O)N[C@H](C(=O)O)c4cc(O)cc(O)c4-c4cc3ccc4O)[C@H](O)c3ccc(c(Cl)c3)Oc3cc2cc(c3O[C@@H]2O[C@H](CO)[C@@H](O)[C@H](O)[C@H]2O[C@H]2C[C@](C)(N)[C@H](O)[C@H](C)O2)Oc2ccc(cc2Cl)[C@H]1O | microbial killing | – | ATCC47085 | – | – | MBC | 1000 µg/mL (≈ 690 µM)
COc1cc(C#CC(=O)CC(C)C)ccc1O | microbial growth | absorbance | – | 100 µM | 24 h | activity vs control | 87%
Cc1[nH]c(C(=O)Nc2ccc(C(=O)NCc3n[nH]c(=O)o3)cc2N2CCN(C(=O)OC(C)(C)C)CC2)c(Cl)c1Cl | microbial growth | broth dilution | ATCC27853 | – | – | MIC | > 32 µg/mL
COc1ccccc1C(=O)C#Cc1ccc(F)c(F)c1 | microbial growth | absorbance | – | 10 µM | 24 h | activity vs control | 86%
Cc1[nH]c(C(=O)Nc2ccc(C(=O)NCC(=O)O)cc2N2CC[C@@H](N)C2)c(Cl)c1Cl.Cl | microbial growth | broth dilution | ATCC27853 | – | – | MIC | > 32 µg/mL
Cc1ccc(C(=O)C#Cc2ccc(F)c(F)c2)cc1 | microbial growth | absorbance | – | 100 µM | 24 h | activity vs control | 96%
O=C(O)c1cn(C2CC2)c2cc(N3CCNCC3)c(F)cc2c1=O | microbial growth | – | ATCC27853 | – | – | MIC | 2 µM
O=C(C=Cc1ccc(O)c(O)c1)OCc1ccccc1 | microbial growth | broth dilution | ATCC27853 | – | – | MIC | 8 µg/mL
COc1cc(C#CC(=O)c2ccc(C(F)(F)F)cc2)ccc1O | microbial growth | absorbance | – | 10 µM | 24 h | activity vs control | 102%
C[C@@H](O)[C@H]1C(=O)N2C(C(=O)O)=C(S[C@@H]3CN[C@H](C(=O)N(C)C)C3)[C@H](C)[C@H]12 | microbial growth | broth dilution | ATCC27853 | – | 20 h | MIC | < 0.5 µg/mL
COc1cccc(C(=O)C#Cc2ccc(O)c(OC)c2)c1 | microbial growth | absorbance | – | 100 µM | 24 h | activity vs control | 82%
COc1cc(C=Nc2ccccc2Br)ccc1O | microbial growth | disc diffusion | – | 2000 µg/mL | 24 h | inhibition zone | 14.2 mm
Cl.N[C@H]1CCN(c2cc(C(=O)NCC(=O)O)ccc2NC(=O)c2cc(Br)c(Br)[nH]2)C1 | microbial growth | broth dilution | ATCC27853 | – | – | MIC | > 32 µg/mL
CC(C)(O/N=C(\C(=O)N[C@@H]1C(=O)N2C(C(=O)[O-])=C(C[n+]3ccccc3)CS[C@H]12)c1csc(N)n1)C(=O)O | microbial growth | disc diffusion | – | 2000 µg/mL | 24 h | inhibition zone | 9.5 mm
Cc1[nH]c(C(=O)Nc2ccc(-c3n[nH]c(=O)o3)cc2N2CCC[C@H](N)C2)c(Cl)c1Cl.Cl | microbial growth | broth dilution | ATCC27853 | – | – | MIC | 16 µg/mL
COc1cc(C#C[C@H](O)CC(C)C)ccc1O | microbial growth | absorbance | – | 100 µM | 24 h | activity vs control | 98%
COc1cc(C=Nc2ccc([N+](=O)[O-])cc2)ccc1O | microbial growth | disc diffusion | – | 2000 µg/mL | 24 h | inhibition zone | 14.2 mm
CC1CCC(C(C)C)C(OC(=O)C=Cc2ccc(O)c(O)c2)C1 (stereo not drawn) | microbial growth | broth dilution | ATCC27853 | – | – | MIC | 2 µg/mL
Cl.O=C(O)CNC(=O)c1ccc(NC(=O)c2cc(Br)c(Br)[nH]2)c(N2CCNCC2)c1 | microbial growth | broth dilution | ATCC27853 | – | – | MIC | > 32 µg/mL
CC(C)NCC(COc1cccc2ccccc12)OC(=O)C=Cc1ccc(O)c(O)c1 (stereo not drawn) | microbial growth | broth dilution | ATCC27853 | – | – | MIC | 64 µg/mL
COc1cc(C#CC(O)c2ccccc2)ccc1O (stereo not drawn) | microbial growth | absorbance | – | 100 µM | 24 h | activity vs control | 82%
O=C(C=Cc1ccc(O)c(O)c1)Oc1ccccc1 | microbial growth | broth dilution | ATCC27853 | – | – | MIC | 8 µg/mL
COc1cc(C=Nc2cccc(O)c2)ccc1O | microbial growth | disc diffusion | – | 2000 µg/mL | 24 h | inhibition zone | 14.5 mm
